In general, IC50 refers to the point on the concentration scale where inhibition reaches its midpoint. A high value points to weaker potency in that assay.

For this assay, the target named is T1, Zinc finger protein GLI1 (Homo sapiens, UniProt P08151).
T1 sequence (P08151 whole entry): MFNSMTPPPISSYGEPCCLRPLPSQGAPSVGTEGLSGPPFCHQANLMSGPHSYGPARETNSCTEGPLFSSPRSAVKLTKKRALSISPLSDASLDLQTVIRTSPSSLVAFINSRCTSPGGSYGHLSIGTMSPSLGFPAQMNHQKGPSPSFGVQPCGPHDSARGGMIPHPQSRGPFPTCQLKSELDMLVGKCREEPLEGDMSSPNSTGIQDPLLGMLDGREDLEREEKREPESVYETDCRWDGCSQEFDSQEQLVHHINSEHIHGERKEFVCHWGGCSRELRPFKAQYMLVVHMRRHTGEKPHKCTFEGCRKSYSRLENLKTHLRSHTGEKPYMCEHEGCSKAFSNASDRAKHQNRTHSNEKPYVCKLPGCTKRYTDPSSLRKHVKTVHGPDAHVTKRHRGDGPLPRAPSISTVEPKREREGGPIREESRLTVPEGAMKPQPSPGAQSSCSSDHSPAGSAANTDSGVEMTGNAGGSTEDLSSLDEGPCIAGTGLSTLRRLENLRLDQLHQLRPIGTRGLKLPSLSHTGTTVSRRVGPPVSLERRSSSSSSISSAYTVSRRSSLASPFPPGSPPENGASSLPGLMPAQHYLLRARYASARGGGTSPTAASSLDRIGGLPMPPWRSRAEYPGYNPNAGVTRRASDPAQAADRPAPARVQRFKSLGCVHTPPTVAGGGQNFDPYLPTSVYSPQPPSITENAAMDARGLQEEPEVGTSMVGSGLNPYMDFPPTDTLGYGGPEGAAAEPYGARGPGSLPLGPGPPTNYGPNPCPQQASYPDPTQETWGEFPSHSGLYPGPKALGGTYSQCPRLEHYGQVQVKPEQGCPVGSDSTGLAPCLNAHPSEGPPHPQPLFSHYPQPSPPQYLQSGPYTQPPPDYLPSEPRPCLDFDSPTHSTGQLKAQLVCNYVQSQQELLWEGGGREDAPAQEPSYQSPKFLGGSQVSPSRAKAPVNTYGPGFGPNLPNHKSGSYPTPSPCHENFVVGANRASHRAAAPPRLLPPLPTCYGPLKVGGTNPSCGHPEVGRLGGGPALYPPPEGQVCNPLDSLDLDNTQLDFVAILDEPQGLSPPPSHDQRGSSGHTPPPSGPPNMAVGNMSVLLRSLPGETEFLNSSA
In words: Inhibition of exogenously transfected human Gli1-mediated transcriptional activity in mouse C3H10T1/2 cells after 24 hrs by luciferase reporter gene assay. The method in brief: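 They were replated 18 h later, given compound or DMSO 6 h after plating, and exposed for 24 h at 37 °C, 5% CO2. Lysate was read by dual luciferase as firefly/Renilla, triplicate, DMSO = 0%. IC50 came from curve fitting.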
(A reporter such as luciferase makes a cellular process visible.)
`C[C@H](C(=O)N(CCc1ccc(O)cc1)CCc1ccc(O)cc1)c1cccc(C(=O)c2ccccc2)c1` [(S)-2-(3-Benzoylphenyl)-N,N-bis(4-hydroxyphenethyl)propanamide] displayed an IC50 of 9.4 µM.

For `CCCN(CCc1ccc(O)cc1)C(=O)[C@@H](C)c1cccc(C(=O)c2ccccc2)c1` [(S)-2-(3-Benzoylphenyl)-N-(4-hydroxyphenethyl)-N-propylpropanamide], the IC50 was determined as 6.9 µM.

`C[C@H](C(=O)NCCc1ccc(O)cc1)c1cccc(C(=O)c2ccccc2)c1` [(S)-2-(3-Benzoylphenyl)-N-(4-hydroxyphenethyl)propanamide] gave a half-inhibitory concentration (IC50) of 11.4 µM.

For the origin of these results see BindingDB's records for doi:10.1021/jm900106f (St. Jude Children'S Research Hospital, 2009).
